Test [1] deals with Arabidopsis thaliana. The test is described as follows: Inhibition of triple response phenotype in Arabidopsis thaliana seedlings expressing eto1-4 mutant by measuring hypocotyl elongation at 10 uM 3 days after germination in dark. As to conditions: 72 h. The class given is functional.
The target of test [2] is T1, 1-aminocyclopropane-1-carboxylate synthase 5 (Arabidopsis thaliana, UniProt Q37001).
T1 sequence (Q37001 whole entry): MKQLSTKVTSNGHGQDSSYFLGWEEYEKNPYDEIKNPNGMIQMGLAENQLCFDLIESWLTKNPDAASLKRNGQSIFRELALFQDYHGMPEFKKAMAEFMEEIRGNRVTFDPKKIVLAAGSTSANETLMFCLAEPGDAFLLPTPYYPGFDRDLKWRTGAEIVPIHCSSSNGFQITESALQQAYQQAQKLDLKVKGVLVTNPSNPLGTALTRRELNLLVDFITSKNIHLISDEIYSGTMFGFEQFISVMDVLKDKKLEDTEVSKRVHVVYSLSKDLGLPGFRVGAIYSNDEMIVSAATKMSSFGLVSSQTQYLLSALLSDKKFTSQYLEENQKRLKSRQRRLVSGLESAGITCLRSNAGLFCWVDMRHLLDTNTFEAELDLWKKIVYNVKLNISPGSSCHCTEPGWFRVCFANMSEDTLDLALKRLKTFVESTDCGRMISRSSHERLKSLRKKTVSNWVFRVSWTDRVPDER
The test can be described thus: Inhibition of Arabidopsis thaliana recombinant ACS5 expressed in Escherichia coli (BL21) assessed as oxidation of ACC to ethylene preincubated for 30 min measured after 10 min by gas chromatography. Summed up:
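His-tagged recombinant ACS5 expressed in E. coli (IPTG induction, 16°C, 18 h) and purified on a HisTrap column. Enzyme (1 μg) in 2 ml buffer A (pH 8.0) with 10 μM PLP and 250 μM SAM, plus graded compound or DMSO, for 30 min at 25°C. Stopped with HgCl2 and NaOH:bleach, which oxidize ACC to ethylene, quantified by GC against an ACC standard curve. Duplicate, repeated ≥3 times.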

Test [3] deals with Arabidopsis thaliana. The test can be described thus: Inhibition of ethylene biosynthesis in Arabidopsis thaliana eto1-4 expressing 5 x EBS::LUC assessed as decrease ethylene level at 10 uM 3 days after germination in dark. In kind it is functional, organism-based.
The test system of test [4] is Arabidopsis thaliana. The test is described as follows: Inhibition of triple response phenotype in Arabidopsis thaliana seedlings expressing 35S::EIN3 by measuring hypocotyl elongation up to 50 uM 3 days after germination in dark. In kind it is functional, organism-based.
Test [5] has as its system Arabidopsis thaliana. The test can be described thus: Inhibition of triple response phenotype in Arabidopsis thaliana seedlings expressing eto1-4 mutant by measuring hypocotyl elongation up to 50 uM 3 days after germination in dark. In kind it is functional, organism-based.
Test [6] concerns Arabidopsis thaliana. The test is described as follows: Inhibition of triple response phenotype in Arabidopsis thaliana seedlings expressing ctr1-1 mutant by measuring hypocotyl elongation at 10 uM 3 days after germination in dark. In kind it is functional, organism-based.
In test [7] the test system is Arabidopsis thaliana. The test is described as follows: Inhibition of triple response phenotype in Arabidopsis thaliana seedlings expressing eto2-1 mutant by measuring hypocotyl elongation at 10 to 30 uM 3 days after germination in dark. The class given is functional, organism-based.
Test [8] deals with Arabidopsis thaliana. The test is described as follows: Inhibition of triple response phenotype in Arabidopsis thaliana seedlings expressing 35S::EIN3 by measuring hypocotyl elongation at 10 uM 3 days after germination in dark. The class given is functional, organism-based.
Test [9] concerns Arabidopsis thaliana. The test is described as follows: Inhibition of ethylene biosynthesis in Arabidopsis thaliana eto1-4 expressing 5 x EBS::LUC assessed as decrease ethylene level at 10 uM 3 days after germination in dark relative to aminoethoxyvinylglycine. The class given is functional. The settings on record: 72 h.
For test [10], the system named is Arabidopsis thaliana. The test can be described thus: Inhibition of triple response phenotype in Arabidopsis thaliana seedlings expressing ctr1-1 mutant by measuring hypocotyl elongation up to 50 uM 3 days after germination in dark. In kind it is functional, organism-based.
The subject of test [11] is Arabidopsis thaliana. The test can be described thus: Inhibition of triple response phenotype in Arabidopsis thaliana seedlings expressing eto1-4 mutant and 5 x EBS::LUC by measuring hypocotyl elongation at >5 uM 3 days after germination in dark. In kind it is functional, organism-based. In outline:
(§1)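 Etiolated eto1-4 seedlings grown 3 days in the dark at 22°C on 0.5xMS agar containing graded compound, STS or AVG, with DMSO control. Seeds bleach-sterilized and stratified 3–4 days at 4°C beforehand. Hypocotyl length measured from stereomicroscope images; means of n ≥30 seedlings.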

Test [12] concerns Arabidopsis thaliana. The test is described as follows: Inhibition of triple response phenotype in Arabidopsis thaliana seedlings expressing eto1-4 mutant and 5 x EBS::LUC by measuring hypocotyl elongation at 0.1 to 1 uM 3 days after germination in dark. The class given is functional, organism-based. In outline:
as §1

The target in test [13] is T1, 1-aminocyclopropane-1-carboxylate synthase 5. The test can be described thus: Uncompetitive inhibition of Arabidopsis thaliana recombinant ACS5 expressed in Escherichia coli (BL21) assessed as oxidation of ACC to ethylene by Lineweaver-Burk plot analysis.
Test [14] has as its system Arabidopsis thaliana. The test can be described thus: Inhibition of triple response phenotype in Arabidopsis thaliana seedlings expressing eto1-4 mutant and 5 x EBS::LUC by measuring hypocotyl elongation at 1 to 5 uM 3 days after germination in dark. In kind it is functional, organism-based. Summed up:
as §1

Calls of active or inactive are those of the source. No cut-off for these calls is given here.

By inhibition is commonly meant the percentage by which the read-out fell short of the control. In general, IC50 refers to the midpoint of a concentration-inhibition curve. Turning to `CC1(C)CC(=O)c2cnc(NC3CCCC3)nc2C1`, the results for the inhibition at 10 µM with Arabidopsis thaliana [1] and in the test on Arabidopsis thaliana [9] were 55% and 87%, respectively. Also, in test [2], the IC50 was determined as 7.9 µM. Also, the inhibition result with Arabidopsis thaliana [3], in the test with Arabidopsis thaliana [5] and in the test on Arabidopsis thaliana [7] was “Active” each time. For the same compound, the inhibition entry in the test on Arabidopsis thaliana [4], in the test on Arabidopsis thaliana [6], in the test on Arabidopsis thaliana [8] and in the test on Arabidopsis thaliana [10] was “inactive” throughout.

For the compound `O=S(O)(O)=S` [SILVER THIOSULFATE], the inhibition at 10 µM in the test on Arabidopsis thaliana [1] (tested as the Ag salt or complex) was 84%.

Turning to `CC1(C)CC(=O)c2cnc(Nc3ccccc3)nc2C1`, the values for the inhibition at 10 µM with Arabidopsis thaliana [1] and in the test on Arabidopsis thaliana [9] were 29% and 77%, respectively.

On to `CC1CC(=O)c2cnc(NCc3ccccc3)nc2C1` (centres undefined), for which the inhibition at 10 µM with Arabidopsis thaliana [9] was 54%.

As for `CCCCNc1ncc2c(n1)CC(c1ccccc1)CC2=O` (centres undefined), the values for the inhibition at 10 µM with Arabidopsis thaliana [1] and with Arabidopsis thaliana [9] were 43% and 92%, respectively.

Regarding `CC1CC(=O)c2cnc(Nc3ccccc3)nc2C1` (centres undefined), the values for the inhibition at 10 µM with Arabidopsis thaliana [1] and in the test on Arabidopsis thaliana [9] were 28% and 82%, respectively.

For `CC1(C)CC(=O)c2cnc(NCc3ccc(F)cc3)nc2C1`, the inhibition at 10 µM in the test on Arabidopsis thaliana [9] came out at 69%.

`CC1(C)CC(=O)c2cnc(NCc3ccccc3)nc2C1`: in the test on Arabidopsis thaliana [9], the inhibition at 10 µM is 45%.

Consider `Cc1nc(Nc2ccc(F)cc2)nc2c1C(=O)CC(C)(C)C2`, for which the inhibition at 10 µM in the test on Arabidopsis thaliana [9] was 9%.

`Cc1ccc(C2CC(=O)c3cnc(NC4CCCC4)nc3C2)cc1` (centres undefined): the inhibition at 10 µM was 66% with Arabidopsis thaliana [1] and 87% with Arabidopsis thaliana [9]. For the same compound, the inhibition result with Arabidopsis thaliana [3], in the test with Arabidopsis thaliana [5], in the test on Arabidopsis thaliana [11], with Arabidopsis thaliana [7] and in the test on Arabidopsis thaliana [12] was “Active” each time. Besides, the inhibition result in the test with Arabidopsis thaliana [4], in the test on Arabidopsis thaliana [6], in the test on Arabidopsis thaliana [8] and in the test on Arabidopsis thaliana [10] was “inactive” in each case.

On to `O=C1CC(c2ccccc2Cl)Cc2nc(NC3CCCC3)ncc21` (centres undefined), for which the results for the inhibition at 10 µM with Arabidopsis thaliana [1] and with Arabidopsis thaliana [9] were 54% and 91%, respectively.

The Ki is a measure of affinity in units of concentration, obtained from inhibition or displacement. With `COc1ccc(C2CC(=O)c3cnc(Nc4ccccc4)nc3C2)cc1` (centres undefined), the inhibition at 10 µM with Arabidopsis thaliana [1] came out at 77%; with Arabidopsis thaliana [9] it was 93%. The inhibitory constant (Ki) in test [13] turned out to be 0.023 µM. Moreover, the inhibition result with Arabidopsis thaliana [3], in the test with Arabidopsis thaliana [5], with Arabidopsis thaliana [11], in the test on Arabidopsis thaliana [7] and in the test on Arabidopsis thaliana [12] was “Active” throughout. The inhibition entry in the test with Arabidopsis thaliana [4], in the test on Arabidopsis thaliana [6], in the test on Arabidopsis thaliana [8] and in the test with Arabidopsis thaliana [10] was “inactive” in each case.

Regarding `Cc1nc(Nc2ccccc2)nc2c1C(=O)CC(C)(C)C2`, in the test with Arabidopsis thaliana [9], the inhibition at 10 µM turned out to be 67%.

Take `CCCCc1nc(N)nc2c1C(=O)CC(C)(C)C2`: the inhibition at 10 µM in the test on Arabidopsis thaliana [9] is 22%.

Turning to `CC1(C)CC(=O)c2cnc(Nc3ccc(F)cc3)nc2C1`, in the test with Arabidopsis thaliana [9], the inhibition at 10 µM amounted to 36%.

As to `NCCO/C=C/C(N)C(=O)O` (centres undefined) [AMINOETHOXYVINYLGLYCINE], testing at 10 µM with Arabidopsis thaliana [1] gave an inhibition of 100%. In addition, the inhibition entry in the test on Arabidopsis thaliana [14] and in the test with Arabidopsis thaliana [7] was “Active” in each case. The inhibition constant Ki in test [13] stood at 0.015 µM. In [2], the IC50 came to 0.7 µM.
